Key:
[1] = tested on: PAS domain of Mycobacterium tuberculosis Rv1364c; details: ref King‐Scott et al., 2011, cited from earlier work; for binding to PAS domain: in words
[2] = target: T1, N‐terminal PAS domain from XC_2579 (Tk 4, residues 1 to 165) (Xanthomonas campestris pv. campestris, UniProt Q8PA41); test: Isothermal titration calorimetry of DSF and structural analogues binding to Tk 4; details: ITC; for △H: change in enthalpy upon binding; for △S (cal mol^−1 per degree): change in entropy upon binding
T1 sequence (Q8PA41 14-178): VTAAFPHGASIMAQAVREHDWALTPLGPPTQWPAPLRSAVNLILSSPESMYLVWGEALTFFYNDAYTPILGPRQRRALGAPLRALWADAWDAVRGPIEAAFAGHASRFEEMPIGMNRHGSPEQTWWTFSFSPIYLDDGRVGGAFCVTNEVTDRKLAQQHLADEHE
In short: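 His6-tagged XC_2579 PAS domain construct (Tk 4) expressed in E. coli BL21(DE3) with 0.25 mM IPTG at 37°C for 1 h. Purified by Ni2+ affinity; tag cleaved with HRV 3C protease. Heats corrected against buffer control; one-site fit for Kd, ΔH, ΔS. Repeated at least twice.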

[3] = target: T2, Tk 3 (XC_2579 amino residues 1 to 240) (Xanthomonas campestris pv. campestris, UniProt Q8PA41); test: Isothermal titration calorimetry of DSF binding to truncation Tk 3; details: ITC, Tk 3, in words
T2 sequence (Q8PA41 14-253): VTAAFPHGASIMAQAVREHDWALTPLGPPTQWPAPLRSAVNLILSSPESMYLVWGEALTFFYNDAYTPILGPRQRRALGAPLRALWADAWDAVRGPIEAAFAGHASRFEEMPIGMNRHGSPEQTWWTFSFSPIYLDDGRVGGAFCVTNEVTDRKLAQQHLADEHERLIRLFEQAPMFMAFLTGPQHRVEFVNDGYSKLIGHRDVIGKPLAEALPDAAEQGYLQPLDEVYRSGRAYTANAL

[4] = target: T3, Tk 1 (XC_2579 N‐terminal amino acid residues 1 to 360) (Xanthomonas campestris pv. campestris, UniProt Q8PA41); test: Isothermal titration calorimetry of DSF binding to truncation Tk 1; details: ITC, Tk 1, in words
T3 sequence (Q8PA41 14-373): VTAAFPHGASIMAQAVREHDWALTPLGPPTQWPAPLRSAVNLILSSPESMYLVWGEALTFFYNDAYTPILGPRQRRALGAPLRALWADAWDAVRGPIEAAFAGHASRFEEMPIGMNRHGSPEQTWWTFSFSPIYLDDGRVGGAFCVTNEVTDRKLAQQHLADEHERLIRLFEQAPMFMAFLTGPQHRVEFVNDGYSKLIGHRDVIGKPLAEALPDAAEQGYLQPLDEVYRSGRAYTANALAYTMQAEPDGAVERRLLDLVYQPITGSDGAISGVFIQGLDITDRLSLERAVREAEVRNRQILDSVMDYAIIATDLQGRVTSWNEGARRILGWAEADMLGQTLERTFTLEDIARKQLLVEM

[5] = tested on: XC_0107 gfp fusion; test: XC_0107 gfp reporter fusion expression induced by DSF; assay type: cell-based, Xanthomonas campestris; details: rpfFC strain carrying reporter; 50 μM synthetic DSF, 14 h
[6] = target: T4, full‐length XC_2579 protein (RpfS) (Xanthomonas campestris pv. campestris, UniProt Q8PA41); test: Isothermal titration calorimetry of DSF binding to full-length XC_2579
T4 sequence (Q8PA41 14-968): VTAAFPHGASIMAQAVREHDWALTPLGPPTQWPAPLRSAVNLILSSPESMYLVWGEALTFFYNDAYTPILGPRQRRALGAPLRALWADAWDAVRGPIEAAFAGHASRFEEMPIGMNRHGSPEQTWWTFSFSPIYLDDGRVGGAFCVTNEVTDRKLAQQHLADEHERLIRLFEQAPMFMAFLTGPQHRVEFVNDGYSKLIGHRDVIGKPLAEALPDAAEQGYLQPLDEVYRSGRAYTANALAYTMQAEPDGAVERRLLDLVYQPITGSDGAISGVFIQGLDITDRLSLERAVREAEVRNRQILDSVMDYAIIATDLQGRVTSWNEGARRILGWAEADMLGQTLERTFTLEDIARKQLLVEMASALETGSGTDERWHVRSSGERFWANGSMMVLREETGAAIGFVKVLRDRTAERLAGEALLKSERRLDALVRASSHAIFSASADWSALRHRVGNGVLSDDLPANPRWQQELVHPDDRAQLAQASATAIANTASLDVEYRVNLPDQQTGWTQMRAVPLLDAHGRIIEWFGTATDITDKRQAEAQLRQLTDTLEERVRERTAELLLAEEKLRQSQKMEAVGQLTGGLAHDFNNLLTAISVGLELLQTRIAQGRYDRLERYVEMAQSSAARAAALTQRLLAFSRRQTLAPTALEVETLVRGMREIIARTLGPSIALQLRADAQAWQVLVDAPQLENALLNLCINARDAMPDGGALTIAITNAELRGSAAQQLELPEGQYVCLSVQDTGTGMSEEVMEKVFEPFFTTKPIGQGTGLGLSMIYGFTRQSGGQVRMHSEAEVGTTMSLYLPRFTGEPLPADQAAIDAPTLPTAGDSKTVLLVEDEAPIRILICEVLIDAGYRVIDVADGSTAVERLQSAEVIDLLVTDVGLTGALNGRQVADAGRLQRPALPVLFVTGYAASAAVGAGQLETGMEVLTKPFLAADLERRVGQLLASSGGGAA

[7] = tested on: Tk2 (XC_2579 amino acid residues 530–955); test: Isothermal titration calorimetry of DSF binding to truncation Tk 2; design: species or system Xanthomonas campestris pv. campestris; details: ITC, Tk2, in words
[8] = Kd (M), Tk 4, higher concentrations of analogues used to estimate Kd

In the case of `CCCCCCCC/C=C\CCCCCCCC(=O)O` [oleic acid], the “binding to PAS domain” value [1] is listed as “bind”.

For `CC(C)CCCCCCCCCC(=O)O` [11‐methyl‐dodecanoic acid], the Kd [2, 8] was 0.0069 M and the Kd ([2]; Kd, Tk 4) was > 0.001 M.

For `CC(C)CCCCCCC/C=C\C(=O)O` [DSF, cis‐11‐methyl‐2‐dodecenoic acid], the DSF binding ([2]; Tk 4, in words) was “High affinity DSF binding”, the “△H” value ([2]; Tk 4) was -1.60 kcal/mol and the “△S (cal mol^−1 per degree)” value ([2]; Tk 4) was 59.73 cal mol^−1 per degree. The DSF binding [3] was “High affinity DSF binding”, the DSF binding [4] was “bound DSF with high affinity” and the “expression of GFP (XC_0107 gfp reporter)” value [5] was “activated”. For the same compound, the Kd [6] was 1.4 µM and the DSF binding [7] was “no binding was detected”.

With `CC(C)CCCCCCC/C=C/C(=O)O` [trans‐11‐methyl‐2‐dodecenoic acid] the Kd [2, 8] was 0.00113 M and the Kd ([2]; Kd, Tk 4) was > 0.001 M.

In the case of `CCCCCCCCCCCCCCCC(=O)O` [palmitic acid], the “affinity relative to palmitoleic acid (times lower)” value [1] is listed as 100 times.

In the case of `CCCCCC/C=C\CCCCCCCC(=O)O` [Palmitoleic acid], the “binding to PAS domain” value [1] is listed as “bind”.

With `CCCCCCCCCCCC(=O)O` [Dodecanoic acid] the Kd [2, 8] was 0.0149 M and the Kd ([2]; Kd, Tk 4) was > 0.001 M.

In the case of `CCCCCCCCC/C=C\C(=O)O` [cis‐2‐dodecenoic acid (BDSF), cis‐2‐dodecenoic acid], the “△H” value ([2]; Tk 4) is reported as -1.21 kcal/mol, the “△S (cal mol^−1 per degree)” value ([2]; Tk 4) is reported as 58.05 cal mol^−1 per degree and the Kd [2, 8] is reported as 7.1e-06 M. It also gave a Kd ([2]; Kd, Tk 4, PBS buffer at 25°C) of 7e-06 M.

From article PMC4159695 (Molecular Microbiology, 2014)
